In data set [1] the target is T1, Type-1 angiotensin II receptor (Oryctolagus cuniculus, UniProt P34976).
T1 sequence (P34976 whole entry): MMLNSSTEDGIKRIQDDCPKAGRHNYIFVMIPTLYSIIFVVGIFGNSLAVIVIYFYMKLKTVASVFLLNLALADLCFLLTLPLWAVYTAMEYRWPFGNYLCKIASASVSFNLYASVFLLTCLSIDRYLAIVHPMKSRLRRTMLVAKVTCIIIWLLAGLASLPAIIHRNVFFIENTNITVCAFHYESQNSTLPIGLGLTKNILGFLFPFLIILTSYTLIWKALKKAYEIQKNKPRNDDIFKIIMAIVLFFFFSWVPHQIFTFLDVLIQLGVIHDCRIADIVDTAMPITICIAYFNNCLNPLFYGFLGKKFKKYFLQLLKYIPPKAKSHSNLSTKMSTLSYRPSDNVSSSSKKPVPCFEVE
Nature of the data set: Antagonistic ability of angiotensin II to contract rabbit aorta. The data set is classed as functional, tissue-based. Particulars: read-out: pA2 (converted). Summed up: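 Angiotensin II contraction of rabbit aortic rings. Full pA2 from several drug concentrations by Schild plot (log drug concentration vs log(EC50 ratio-1)); EC50 ratio is the angiotensin II EC50 with drug over that without drug.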

Data set [2] deals with Rattus norvegicus. Kind of data set: % decrease in blood pressure after 4 hours at a dose of 10 mg/kg in male rats by using Renal artery hypertensive model. The class given is functional. Summed up: (§1)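 Male Sprague-Dawley rats (300-350 g) were made hypertensive by renal artery ligation and used on day 6 or 7 after ligation. Arterial pressure was measured from an indwelling femoral artery catheter, with blood pressure and heart rate recorded on line. Read-out is % decrease in blood pressure at 4 h, ±SEM, with number of rats.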

Data set [3] in a line: Half-life period of compound after intravenous dose of 3.87 mg/kg. The class given is ADME, organism-based. Details: dose 3.87 mg/kg, route intravenous. The settings on record: in vivo. In short, it runs like this:
(§2)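 Male Sprague-Dawley-derived rats. Compound was given in normal saline at 1 mL/kg, either as a slow iv bolus into the jugular vein or orally by gavage. Plasma underwent liquid-liquid extraction and reverse-phase HPLC. Terminal elimination half-life and time of observed peak concentration were taken from the profiles.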

Data set [4] in a line: Tmax value after oral dose of […]. The class given is ADME, organism-based. The settings on record: in vivo.
Data set [5] can be described thus: Area under curve after oral dose of 10 mg/kg. The class given is ADME, organism-based. The arrangement: dose 10 mg/kg, route oral. The settings on record: in vivo. In short, it runs like this:
(§3)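 Male Sprague-Dawley-derived rats were dosed with compound in normal saline (1 mL/kg), by gavage or as a slow IV bolus into the jugular vein. Heparinized tail-vein blood was taken at 0.25-24 h, extracted liquid-liquid and assayed by reverse-phase HPLC. Cmax is the observed peak concentration and AUC is mean (SEM). F compares oral with IV AUC, corrected for dose and assuming dose proportionality.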

Data set [6] deals with T2, Type-1 angiotensin II receptor A (Rattus norvegicus, UniProt P25095).
T2 sequence (P25095 whole entry): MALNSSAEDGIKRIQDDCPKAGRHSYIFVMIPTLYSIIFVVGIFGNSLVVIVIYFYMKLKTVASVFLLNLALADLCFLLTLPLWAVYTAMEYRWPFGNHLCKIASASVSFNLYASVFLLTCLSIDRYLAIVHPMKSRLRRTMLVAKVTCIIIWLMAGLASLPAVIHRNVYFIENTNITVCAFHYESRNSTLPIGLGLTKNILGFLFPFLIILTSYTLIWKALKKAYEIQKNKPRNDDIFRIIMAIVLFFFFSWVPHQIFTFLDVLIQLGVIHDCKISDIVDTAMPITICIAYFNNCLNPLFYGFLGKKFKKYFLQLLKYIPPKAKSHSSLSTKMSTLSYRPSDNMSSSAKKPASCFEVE
Nature of the data set: Binding affinity against angiotensin II receptor from rat liver. Summed up: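 Rat liver membranes were incubated with [125I]-saralasin to measure angiotensin II type 1 receptor binding. Nonspecific binding was defined with 1 µM angiotensin.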

Data set [7] in a line: Area under curve after oral dose of […]. The data set is classed as ADME, organism-based. The settings on record: in vivo.
Data set [8] is described as follows: Cmax value after oral dose of 10 mg/kg. Details: dose 10 mg/kg, route oral. The settings on record: in vivo. The data set is classed as ADME, organism-based. Summed up: as §3
Data set [9] deals with Rattus norvegicus. Nature of the data set: % decrease in blood pressure after 4 hours in male rats at a dose of 1 mg/kg by using Renal artery hypertensive model. The class given is functional. In short, it runs like this: as §1
Data set [10] in a line: Tmax value after oral dose of 10 mg/kg. The settings on record: in vivo. Details: dose 10 mg/kg, route oral. The class given is ADME, organism-based. In short, it runs like this:
as §2

Data set [11] can be described thus: Area under curve after oral dose of 3.87 mg/kg. The class given is ADME, organism-based. Details: dose 3.87 mg/kg, route oral. The settings on record: in vivo. In short, it runs like this: as §3
Data set [12] can be described thus: Cmax value after oral dose of […]. The settings on record: in vivo. The class given is ADME, organism-based.
Data set [13] in a line: Tmax value after oral dose of 3.87 mg/kg. Particulars: in vivo. The class given is ADME, organism-based. The arrangement: dose 3.87 mg/kg, route oral. In short, it runs like this: as §2
Data set [14] in a line: Volume of distribution of central compartment (dose+ plasma concentration at time zero) after intravenous dose of 3.87 mg/kg. The class given is ADME, organism-based. The arrangement: dose 3.87 mg/kg, route intravenous. Particulars: read-out: VI. In short, it runs like this: (§4)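 Jugular-vein slow iv bolus (normal saline, 1 mL/kg) in male Sprague-Dawley-derived rats. Plasma was sampled via the tail vein at 0.1–24 h and measured by reverse-phase HPLC after liquid-liquid extraction. Central volume was taken as dose divided by plasma concentration at time zero. Terminal-phase volume was derived from clearance and the plasma elimination rate constant.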

Data set [15] can be described thus: Volume of distribution of the terminal phase (CLp+ plasma elimination rate constant) after intravenous dose of 3.87 mg/kg. Particulars: read-out: Vbeta. The arrangement: dose 3.87 mg/kg, route intravenous. The class given is ADME, organism-based. Summed up:
as §4

Data set [16] has as its system Rattus norvegicus. Nature of the data set: % decrease in blood pressure after 4 hours in male rats at a dose of 3 mg/kg by using Renal artery hypertensive model. The data set is classed as functional. Summed up:
as §1

Data set [17] in a line: Bioavailability after oral dose of 3.87 mg/kg. The class given is ADME, organism-based. The settings on record: eutheria, in vivo. Summed up:
as §3

Data set [18] can be described thus: Bioavailability after oral dose of […]. The data set is classed as ADME, organism-based. Particulars: eutheria, in vivo.
Data set [19] is described as follows: Plasma clearance after intravenous dose of 3.87 mg/kg. The class given is ADME, organism-based. Details: dose 3.87 mg/kg, route intravenous. The settings on record: read-out: Clp. Summed up: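 Male Sprague-Dawley-derived rats received a slow iv bolus into the jugular vein of the compound in normal saline (1 mL/kg). Tail-vein heparinized blood was drawn from 0.1 to 24 h and assayed by reverse-phase HPLC after liquid-liquid extraction. Total plasma clearance was calculated as dose divided by AUC and reported as mean (SEM).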

Data set [20] in a line: Cmax value after oral dose of 3.87 mg/kg. The data set is classed as ADME, organism-based. Details: dose 3.87 mg/kg, route oral. The settings on record: in vivo. In short, it runs like this: as §3
Data set [21] can be described thus: Bioavailability after oral dose of 10 mg/kg. The class given is ADME, organism-based. Particulars: eutheria, in vivo. In short, it runs like this:
as §3

Structures are written as SMILES.

We go through two compounds from ChEMBL document CHEMBL1126796, “2-(Alkylamino)nicotinic acid and analogs. Potent angiotensin II antagonists” (J Med Chem, 1993).

Turning to `CCc1cc(OCc2ccc(-c3ccccc3-c3nn[nH]n3)cc2)c2nc(OC(C)C)ccc2n1`, the Kb in data set [1] is 100 pM.
`CCCCN(Cc1ccc(-c2ccccc2-c2nn[nH]n2)cc1)c1ncncc1C(=O)O.Cl`: the results for the “Decrease in blood pressure” value in [2], in data set [9] and in data set [16] were 41%, 10% and 18%, respectively. In data set [3], this compound had a half-life of 1.5 h. Besides, the Tmax in data set [4] is 1.1 h; in data set [10], 0.9 h; in data set [13], 1.3 h. In addition, the AUC in [5] was 2.83 µg/h/mL; in data set [7], 6.65 µg/h/mL; in data set [11], 2.38 µg/h/mL. In data set [6], this compound returned a Ki of 1770 pM. The results for the highest concentration (Cmax) in [8], in data set [12] and in data set [20] were 840 ng/mL, 1470 ng/mL and 510 ng/mL, respectively. The Vd in data set [14] stood at 0.08 L/kg; in data set [15], 0.42 L/kg. Also, the values for the bioavailability in data set [17], in data set [18] and in data set [21] were 10.3%, 4.8% and 4.8%, respectively. Moreover, the clearance in data set [19] is 0.85 mL/min.

As a reminder, the half-life is how long it takes for the measured level to halve. For orientation: Tmax means the time at which the peak concentration occurs. As a reminder, the Ki is the equilibrium dissociation constant of an inhibitor or competing ligand from its target. A higher Ki goes with lower affinity. For orientation: Cmax means the peak of the concentration-time curve. In general, bioavailability refers to dose-corrected exposure relative to a reference, in per cent. Low readings indicate poor availability, high ones good availability.
